Measured values published in ChEMBL document CHEMBL3124905, “Isothiocoumarin-3-carboxylic acid derivatives: synthesis, anticancer and antitrypanosomal activity evaluation” (Eur J Med Chem, 2014).
Activity calls are given as the source filed them. No cut-off for these calls is given here.

What was measured:
Assay type in all cases: functional
SF-268 = assay: Anticancer activity against human SF268 cells assessed as cell growth at 100 uM after 48 hrs by SRB assay; settings: SF-268, 48 h, read-out: Activity
Outline: (§1)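 NCI one-dose primary screen on a three-line panel (breast MCF7, lung NCI-H460, CNS SF-268). Cells were inoculated and preincubated 24–48 h, then exposed to a single concentration of 10−4 M for 48 h. The endpoint was sulforhodamine B protein staining, and results are expressed as percent growth relative to untreated control cells. Negative values denote cytotoxicity.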

MCF7 = assay: Anticancer activity against human MCF7 cells assessed as cell growth at 100 uM after 48 hrs by SRB assay; settings: MCF7, 48 h, read-out: Activity; outline: as §1
NCI-H460 [1] = assay: Anticancer activity against human NCI-H460 cells assessed as cell growth at 100 uM after 48 hrs by SRB assay; settings: NCI-H460, 48 h, read-out: Activity; outline: as §1
[2] = test system: Trypanosoma brucei brucei; assay: Antitrypanosomal activity against bloodstream form of Trypanosoma brucei brucei strain 90-13 assessed as inhibition of parasite growth at 10 ug/ml after 72 hrs by resazurin reduction test; settings: strain 90-13, 72 h
Outline: (§2)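 Trypanosoma brucei brucei 90-13 bloodstream forms, grown in HMI9 with 10% FCS at 37 °C under 5% CO2. Log-phase parasites were seeded at 10^5 cells/mL with or without inhibitor, with stocks prepared in DMSO. After 72 h, resazurin was added and fluorescence was read at 530/590 nm after a further 4 h. Percent growth inhibition was calculated versus drug-free parasites, with DMSO as control.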

[3] = test system: Trypanosoma brucei brucei; assay: Antitrypanosomal activity against bloodstream form of Trypanosoma brucei brucei strain 90-13 assessed as inhibition of parasite growth at 1 ug/ml after 72 hrs by resazurin reduction test; settings: strain 90-13, 72 h; outline: as §2
[4] = (§3) Growth inhibition of human HOP92 cells after 48 hrs by SRB assay; settings: HOP-92, 48 h
Outline: (§4)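 NCI five-dose assay against the ~60-cell-line panel (nine cancer types). Tenfold dilutions from 10−4 to 10−8 M were used with continuous 48-h exposure and SRB absorbance readout. Percent growth was computed from time-zero, control and treated absorbances. GI50 is the concentration giving 50% lower net protein increase than controls. Values not reached are reported as beyond the tested range.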

CAKI-1 = assay: Growth inhibition of human CAKI-1 cells after 48 hrs by SRB assay; outline: as §4
Hs-578T = assay: Growth inhibition of human Hs 578T cells after 48 hrs by SRB assay; outline: as §4
UO-31 = assay: Growth inhibition of human UO31 cells after 48 hrs by SRB assay
Outline: (§5)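 NCI ~60-cell-line five-dose screen. Cells were preincubated 24-48 h, then given compound at 10-fold dilutions from 10^-4 to 10^-8 M with 48 h continuous exposure. SRB protein stain was read by absorbance at time zero, in untreated control and with drug. GI50 was derived from [(Ti-Tz)/(C-Tz)]x100=50, TGI from Ti=Tz, and LC50 from [(Ti-Tz)/Tz]x100=-50.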

OVCAR-4 = assay: Growth inhibition of human OVCAR4 cells after 48 hrs by SRB assay; outline: as §4
OVCAR-3 = assay: Growth inhibition of human OVCAR3 cells after 48 hrs by SRB assay; outline: as §4
SNB-75 = assay: Growth inhibition of human SNB75 cells after 48 hrs by SRB assay; outline: as §4
Malme-3M = assay: Growth inhibition of human MALME-3M cells after 48 hrs by SRB assay; outline: as §4
NCI-H322M = assay: Growth inhibition of human NCI-H322M cells after 48 hrs by SRB assay; outline: as §4
SF-539 = assay: Growth inhibition of human SF539 cells after 48 hrs by SRB assay; outline: as §4
TK-10 = assay: Growth inhibition of human TK10 cells after 48 hrs by SRB assay; outline: as §5
ACHN = assay: Growth inhibition of human ACHN cells after 48 hrs by SRB assay; outline: as §4
786-0 [5] = assay: Growth inhibition of human 786-0 cells after 48 hrs by SRB assay; outline: as §4
OVCAR-8 = assay: Growth inhibition of human OVCAR8 cells after 48 hrs by SRB assay; outline: as §4
OVCAR-5 = assay: Growth inhibition of human OVCAR5 cells after 48 hrs by SRB assay; outline: as §4
UACC-62 = assay: Growth inhibition of human UACC62 cells after 48 hrs by SRB assay; outline: as §5
SF-295 = assay: Growth inhibition of human SF295 cells after 48 hrs by SRB assay; outline: as §4
HCC 2998 = assay: Growth inhibition of human HCC2998 cells after 48 hrs by SRB assay; outline: as §4
NCI-H522 = assay: Growth inhibition of human NCI-H522 cells after 48 hrs by SRB assay; outline: as §4
HOP69 = assay: Growth inhibition of human […] cells after 48 hrs by SRB assay; outline: as §4
A549 = assay: Growth inhibition of human A549/ATCC cells after 48 hrs by SRB assay; outline: as §4
MDA-MB-231 = assay: Growth inhibition of human MDA-MB-231/ATCC cells after 48 hrs by SRB assay; outline: as §4
PC-3 = assay: Growth inhibition of human PC3 cells after 48 hrs by SRB assay; outline: as §4
786-0 [6] = assay: Growth inhibition of human 786-O cells after 48 hrs by SRB assay; outline: as §4
M14 = assay: Growth inhibition of human M14 cells after 48 hrs by SRB assay; outline: as §4
LOX IMVI = assay: Growth inhibition of human LOXIMVI cells after 48 hrs by SRB assay; outline: as §4
U-251 = assay: Growth inhibition of human U251 cells after 48 hrs by SRB assay; outline: as §5
HCT-116 = assay: Growth inhibition of human HCT116 cells after 48 hrs by SRB assay; outline: as §4
NCI-H460 [7] = assay: Growth inhibition of human NCI-H460 cells after 48 hrs by SRB assay; outline: as §4
NCI-H23 = assay: Growth inhibition of human NCI-H23 cells after 48 hrs by SRB assay; outline: as §4
HOP-62 = assay: Growth inhibition of human HOP62 cells after 48 hrs by SRB assay; outline: as §4
RPMI18226 = assay: Growth inhibition of human […] cells after 48 hrs by SRB assay; outline: as §4
MOLT-4 = assay: Growth inhibition of human MOLT4 cells after 48 hrs by SRB assay; outline: as §4
MDA-MB-435 = assay: Growth inhibition of human MDA-MB-435 cells after 48 hrs by SRB assay; outline: as §4
KM12 = assay: Growth inhibition of human KM12 cells after 48 hrs by SRB assay; outline: as §4
SR = assay: Growth inhibition of human SR cells after 48 hrs by SRB assay; outline: as §5
CCRF-CEM = assay: Growth inhibition of human CCRF-CEM cells after 48 hrs by SRB assay; outline: as §4
SNB- = assay: Growth inhibition of human SNB cells after 48 hrs by SRB assay; outline: as §4
HOP-92 = assay: as §3; outline: as §4
BT-549 = assay: Growth inhibition of human BT549 cells after 48 hrs by SRB assay; outline: as §4
NCI/ADR-RES = assay: Growth inhibition of human NCI/ADR-RES cells after 48 hrs by SRB assay; outline: as §4
UACC-257 = assay: Growth inhibition of human UACC257 cells after 48 hrs by SRB assay; outline: as §5
SK-MEL-5 = assay: Growth inhibition of human SK-MEL-5 cells after 48 hrs by SRB assay; outline: as §4
EKVX = assay: Growth inhibition of human EKVX cells after 48 hrs by SRB assay; outline: as §4
RXF 393 = assay: Growth inhibition of human RXF393 cells after 48 hrs by SRB assay; outline: as §4

SMILES: O=C(Nc1nccs1)c1cc2ccccc2c(=O)s1
- growth at 100 µM (SF-268): 90%
- growth at 100 µM (MCF7): 91%
- growth at 100 µM (NCI-H460 [1]): 93%

SMILES: COc1ccc2cc(C(=O)Nc3cccc4ccccc34)sc(=O)c2c1OC
- inhibition at 10 µg/mL [2]: 41.2%
- inhibition at 1 µg/mL [3]: 20.8%
- GI50 [4]: 20.4 µM
- TGI ([4]; read-out: pTGI (converted)): 69.2 µM

SMILES: COc1ccc2cc(C(=O)Nc3cc(C)on3)sc(=O)c2c1OC
- growth at 100 µM (SF-268): 51%
- growth at 100 µM (MCF7): 52%
- growth at 100 µM (NCI-H460 [1]): 70%
- inhibition at 10 µg/mL [2]: 3.93%
- inhibition at 1 µg/mL [3]: 12.2%

SMILES: COc1ccc2cc(C(=O)Nc3nccs3)sc(=O)c2c1OC
- growth at 100 µM (SF-268): 98%
- growth at 100 µM (MCF7): 95%
- growth at 100 µM (NCI-H460 [1]): 94%
- pGI50 (CAKI-1): inactive
- pTGI (CAKI-1): inactive
- pGI50 (Hs-578T): inactive
- pTGI (Hs-578T): inactive
- pGI50 (UO-31): inactive
- pTGI (UO-31): inactive
- pGI50 (OVCAR-4): inactive
- pTGI (OVCAR-4): inactive
- pGI50 (OVCAR-3): inactive
- pTGI (OVCAR-3): inactive
- pGI50 (SNB-75): inactive
- pTGI (SNB-75): inactive
- pGI50 (Malme-3M): inactive
- pTGI (Malme-3M): inactive
- pGI50 (NCI-H322M): inactive
- pTGI (NCI-H322M): inactive
- pGI50 (SF-539): inactive
- pTGI (SF-539): inactive
- pGI50 (TK-10): inactive
- pTGI (TK-10): inactive
- pGI50 (ACHN): inactive
- pTGI (ACHN): inactive
- pGI50 (786-0 [5]): inactive
- pTGI (786-0 [5]): inactive
- pGI50 (OVCAR-8): inactive
- pTGI (OVCAR-8): inactive
- pGI50 (OVCAR-5): inactive
- pTGI (OVCAR-5): inactive
- pGI50 (UACC-62): inactive
- pTGI (UACC-62): inactive
- pGI50 (SF-295): inactive
- pTGI (SF-295): inactive
- pGI50 (HCC 2998): inactive
- pTGI (HCC 2998): inactive
- pGI50 (NCI-H522): inactive
- pTGI (NCI-H522): inactive
- pGI50 (HOP69): inactive
- pTGI (HOP69): inactive
- pGI50 (A549): inactive
- pTGI (A549): inactive
- pGI50 (MDA-MB-231): inactive
- pTGI (MDA-MB-231): inactive
- pGI50 (PC-3): inactive
- pTGI (PC-3): inactive
- pGI50 (786-0 [6]): inactive
- pTGI (786-0 [6]): inactive
- pGI50 (M14): inactive
- pTGI (M14): inactive
- pGI50 (LOX IMVI): inactive
- pTGI (LOX IMVI): inactive
- pGI50 (U-251): inactive
- pTGI (U-251): inactive
- pGI50 (HCT-116): inactive
- pTGI (HCT-116): inactive
- pGI50 (NCI-H460 [7]): inactive
- pTGI (NCI-H460 [7]): inactive
- pGI50 (NCI-H23): inactive
- pTGI (NCI-H23): inactive
- pGI50 (HOP-62): inactive
- pTGI (HOP-62): inactive
- pGI50 (RPMI18226): inactive
- pTGI (RPMI18226): inactive
- pGI50 (MOLT-4): inactive
- pTGI (MOLT-4): inactive
- pGI50 (MDA-MB-435): inactive
- pTGI (MDA-MB-435): inactive
- pGI50 (KM12): inactive
- pTGI (KM12): inactive
- pGI50 (SR): inactive
- pTGI (SR): inactive
- pGI50 (CCRF-CEM): inactive
- pTGI (CCRF-CEM): inactive
- pGI50 (SNB-): inactive
- pTGI (SNB-): inactive
- pGI50 (HOP-92): inactive
- pTGI (HOP-92): inactive
- pGI50 (BT-549): inactive
- pTGI (BT-549): inactive
- pGI50 (NCI/ADR-RES): inactive
- pTGI (NCI/ADR-RES): inactive
- pGI50 (UACC-257): inactive
- pTGI (UACC-257): inactive
- pGI50 (SK-MEL-5): inactive
- pTGI (SK-MEL-5): inactive
- pGI50 (EKVX): inactive
- pTGI (EKVX): inactive
- pGI50 (RXF 393): inactive
- pTGI (RXF 393): inactive

SMILES: COc1ccc2cc(C(=O)NCC(=O)O)sc(=O)c2c1OC
- growth at 100 µM (SF-268): 112%
- growth at 100 µM (MCF7): 109%
- growth at 100 µM (NCI-H460 [1]): 109%

SMILES: Cc1c(NC(=O)c2cc3ccccc3c(=O)s2)c(=O)n(-c2ccccc2)n1C
- growth at 100 µM (SF-268): 106%
- growth at 100 µM (MCF7): 107%
- growth at 100 µM (NCI-H460 [1]): 52%

SMILES: O=C(O)CNC(=O)c1cc2ccccc2c(=O)s1
- inhibition at 10 µg/mL [2]: 0.18%
- inhibition at 1 µg/mL [3]: 10.8%

SMILES: COc1ccc2cc(C(=O)Nc3ccc(Cl)cc3)sc(=O)c2c1OC
- growth at 100 µM (SF-268): 91%
- growth at 100 µM (MCF7): 80%
- growth at 100 µM (NCI-H460 [1]): 93%
- inhibition at 10 µg/mL [2]: 5.99%
- inhibition at 1 µg/mL [3]: 5.77%

SMILES: CCOC(=O)c1ccc(NC(=O)c2cc3ccc(OC)c(OC)c3c(=O)s2)cc1
- growth at 100 µM (SF-268): 117%
- growth at 100 µM (MCF7): 105%
- growth at 100 µM (NCI-H460 [1]): 103%
- inhibition at 10 µg/mL [2]: 20.9%
- inhibition at 1 µg/mL [3]: -0.53%
